PMC6437812 (ChemistryOpen, 2019)

What was measured:
HER2 = assay: Western blot of Hsp90 client protein HER2 in SK-BR-3 cells; assay type: cell-based, human; conditions: 20 μM, 12 h
Outline: (§1)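 SK‐BR‐3 cells (DMEM, 10 % FBS) were exposed to test compound at 20 μM for 12 h, washed in ice-cold PBS and lysed in SDS sample buffer. Equal lysate amounts went through SDS‐PAGE and PVDF transfer, with blocking in 5 % milk/TBST pH 7.6. Primary antibodies were applied overnight at 4 °C and secondary antibodies 2 h at room temperature. Detection was by ECL.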

[1] = biological target: recombinant human full-length Hsp90α (Homo sapiens, UniProt P07900); assay: FP assay, competition with FITC-GM; assay type: binding
[2] = tested on: breast cancer SK-BR-3 cell line; assay: SRB anti-proliferative assay, SK-BR-3; assay type: cell-based; conditions: Homo sapiens, SK-BR-3, 120 h, read-out: SK-BR-3 (IC50±SD, μM) for 120 h
Outline: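 Cells from ATCC, grown in DMEM with 10 % FBS at 37 °C and 5 % CO2. Seeded in 96-well plates overnight, then exposed to increasing concentrations in triplicate for 72 h, or for a prolonged 120 h. Growth was read by sulforhodamine B staining at OD 510 nm. IC50 came from curve fitting.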

[3] = tested on: A549 and SK-BR-3 cell lines; assay: Autophagy observed under the microscope; assay type: cell-based, human; conditions: 10 μM
Hsp72 = assay: Western blot of Hsp72; assay type: cell-based, human; conditions: SK-BR-3 cells, 20 μM, 12 h
Outline: as §1

Compound	expression of HER2 (HER2)	also measured
Cc1cc(C)n(-c2nc(NN=Cc3c[nH]c4ccccc34)nc(Nc3ccc(Br)cc3)n2)n1 [Compound A1, 4‐(2‐((1H‐indol‐3‐yl)methylene)hydrazinyl)‐N‐(4‐bromophenyl)‐6‐(3,5‐dimethyl‐1H‐pyrazol‐1‐yl)‐1,3,5‐triazin‐2‐amine]	obviously reduced	competition with FITC-GM for binding to Hsp90α [1]: failed to compete; IC50 [2]: 10.8 ± 1.3 µM; induction of autophagy [3]: little autophagy was induced
Brc1ccc(Nc2nc(N/N=C\c3c[nH]c4ccccc34)nc(Nc3ccccc3)n2)cc1 [Compound A16]	obviously reduced	–
NNc1nc(Nc2ccccc2)nc(Nc2ccc(Br)cc2)n1 [Compound A20]	obviously reduced	–
NNc1nc(NCc2ccccc2)nc(Nc2ccc(Br)cc2)n1 [Compound A22]	obviously reduced	–
CCCNc1nc(NCCC)nc(Nc2ccc(Br)cc2)n1 [Compound A24]	obviously reduced	–
Brc1ccc(Nc2nc(NCc3ccccc3)nc(NCc3ccccc3)n2)cc1 [Compound A25]	obviously reduced	–
COC1=C2C[C@@H](C)C[C@H](OC)[C@H](O)[C@@H](C)/C=C(\C)[C@H](OC(N)=O)[C@@H](OC)/C=C\C=C(/C)C(=O)NC(=CC1=O)C2=O [GM, geldanamycin]	–	induction of Hsp72 (Hsp72): induced
